Screening results: PubChem, several laboratories
L major viab: Leishmania major promastigote growth inhibition, primary screen; Leishmania major promastigotes, resazurin fluorescence viability; inhibition, % at 10 µM; actives 9% (n = 200,000); AID 1063, 2008; in the data active means inhibition above about 50%;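 further: promastigotes grown with compound for 44 hours at 28 °C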
T cruzi repl: inhibitors of intracellular T. cruzi growth, primary screen, luminescence, NIH3T3 host cells | actives 1.4% (n = 300,000) | inhibition, % (test concentration not listed) | T. cruzi beta-gal in NIH3T3, 90 h;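 active means mean inhibition across valid replicates above about 55%, limit read from the data; inconclusive means mean below that limit but half or more replicates reach it; inactive means mean below it, under half of replicates reach it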;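 further: signal also drops with host cell toxicity which is not excluded here; 0% = plate median of DMSO wells and 100% = zero luminescence signal; higher percent means less beta-gal luminescence so fewer parasites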
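System – NIH/3T3 host cells with β-galactosidase reporter T. cruzi · Doses – single 50 nL compound addition per well in DMSO · Reagent – 5000 T. cruzi trypomastigotes/well · Medium – Low-serum DMEM with 2% FBS · Timing – ≥90 h infection period, 3 h prior cell attachment · Evaluation – parasite load inhibition, % · Technique – GalScreen luminescence, 60 min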
HSF1 inh: HSF1 inhibitors in luciferase reporter cells, primary screen, cell-based, NIH3T3, luminescence. NIH3T3-HGL HSE-luciferase, MG132-induced, luminescence 8 h; active compounds read low. activity change, negative = inhibition, % at 7.5 µM (by protocol). actives 0.77% (n = 300,000). AID 2098, 2009;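 active means more than half of replicate wells show activity change below -50%, luminescence cut by over half; inconclusive means some wells, but at most half, below -50%; inactive means no replicate well below -50%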;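 further: luciferase reports HSF-1 transcriptional activity via heat shock element; 0% = median of DMSO wells and -100% = zero luminescence signal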
HSF-1 act: HSF-1 activators, primary screen, NIH3T3-HGL cells, MG132 stress, luminescence, single point; activation, % at 9 µM; actives 1.7% (n = 300,000); NIH3T3-HGL HSF-1 luciferase reporter, 8 h; 100% = twice DMSO control signal;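 active means mean replicate activation of at least 50% with a set share of replicates each reaching 50%; inconclusive means only one of those two conditions met; inactive means mean below 50% and too few replicates reaching it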;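 further: 0% = median of the neutral control wells and 100% = twice that signal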
Hsp70 activator: Hsp70 transcriptional activators, primary screen, cell-based, HeLa, Hsp70 promoter luciferase, luminescence, 10 µM; HeLa Hsp70 promoter luciferase reporter; scaled: vehicle 0, proteasome-inhibitor control 100%; activation, % at 10 µM; actives 0.04% (n = 200,000);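 active means activation above the mean across all tested compounds plus 3 SD, cutoff set per campaign, cut at about 5.5% in these data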;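 further: 100% = MG132 at 30 µM as the positive control and 0% = DMSO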
The depositor's hits bear a star; ? = inconclusive; / = no result given. The entries come from a sample that favours hits as a whole.

SMILES	L major viab	T cruzi repl	HSF1 inh	HSF-1 act	Hsp70 activator
Cc1nc(NCCc2cnc[nH]2)c2oc3ccccc3c2n1	12	71*	-4	-9	0
CN(C)N1C(N)=C(C#N)C(c2ccc3c(c2)OCO3)C2=C1CC(C)(C)CC2=O (stereo not given)	/	13	-7	-4	/
C=CCNC(=O)c1ccccc1NC(=O)C1CC(=O)N(C(C)C)C1 (stereo not given)	/	5	5	-5	/
CCN(CC)S(=O)(=O)c1ccc(Oc2ccccc2)cc1	99*	6	-7	9	0
CCCNC(=O)C1(O)c2cc(Br)ccc2NC(=O)N1c1ccc(Cl)cc1 (stereo not given)	/	2	-10	-6	/
COc1ccc(N(CC(=O)NCCSCc2ccco2)S(=O)(=O)c2ccc(C)cc2)cc1	1	22	4	1	0
O=C(c1ccc(=O)[nH]c1)N1CCN(S(=O)(=O)c2ccc(Cl)cc2)CC1	/	1	-2	-20	/
CC[n+]1c(/C=C/c2ccc(OC)c(OC)c2)ccc2ccccc21	/	39	-25	-33	/
COc1ccc(S(=O)(=O)NCC2CCCN(C(=O)CC3CCCC3)C2)cc1 (stereo not given)	9	1	-1	4	0
COc1ccc(C(C(=O)NC2CCCC2)N(C(=O)c2ccoc2C)c2cc(C)cc(C)c2)cc1 (stereo not given)	23	11	-19	-24	0
Cc1ccc(CC2CC(=O)N(CCc3ccc4c(c3)OCO4)C2=O)cc1 (stereo not given)	60*	30	-8	16	0
COCCCNC(=S)N1CCC(C(=O)c2ccc(Cl)cc2)CC1	/	2	1	-6	/
CC(C)(C)c1ccc(-c2nc(NCc3cccnc3)c3ccccc3n2)cc1	80*	21	-1	13	0
CC1(C(=O)OCC(=O)c2c[nH]c3ccccc23)CC1(Cl)Cl (stereo not given)	-4	9	7	20	1
CCC(C)(C)n1nnnc1CN(Cc1cc2cc(OC)ccc2[nH]c1=O)C1CCCC1	98*	30	-1	5	0
Cc1ccc(CN2CCNC(=O)C2CC(=O)N(C)C2CCOCC2)cc1 (stereo not given)	/	-1	-8	4	/
CC(C)C1Oc2ccccc2N(CC(=O)N2CCOCC2)C1=O (stereo not given)	/	5	-8	-2	/
Cc1ccc(NC(=O)c2cc([N+](=O)[O-])ccc2NCc2cccnc2)cc1Cl	42	57*	2	19	0
Cc1ccc(CCNC(=O)CN2CCN(Cc3ccccc3F)C2=O)cc1	1	7	1	5	0
CC(C)(NC(=O)c1cc(Cl)c2ccccc2c1O)C(=O)O	/	-18	-83*	-87	/
NC(=O)c1sc2nc(-c3ccco3)ccc2c1N	0	2	14	32	0
Cc1ccc(O)c(-c2cc(-c3cccc(Br)c3)n[nH]2)c1	32	6	44	67*	0
COc1ccc(NC(=O)CCCSc2ccccc2)cc1	-1	-9	8	19	0
CCOc1ccc(/C=N/N(C)c2ccccc2)cc1OC	6	-4	51	73*	0
CN1CCN(S(=O)(=O)c2ccc3c(c2)OCCO3)CC1	-5	0	-1	-7	0
SMILES	L major viab	T cruzi repl	HSF1 inh	HSF-1 act	Hsp70 activator
CCC(Cc1ccccc1)NC(=O)C1CC1 (stereo not given)	/	-4	-7	13	/
CCCNC(=O)c1ccc(N2CCC3(CC2)CC(c2cccc(Br)c2)=NO3)c(NC(=O)c2cccc(C)c2)c1	/	21	2	22	/
CCC(C)c1ccc(NC(=S)NCc2cccs2)cc1 (stereo not given)	67*	33	1	4	0
CCCNS(=O)(=O)c1ccc(CCC(=O)N2CCN(c3ccc(F)cc3)CC2)cc1	57*	16	9	20	0
CCCc1ccc(OCc2nc(-c3ccc(NC(=O)c4ccco4)cc3)no2)cc1	-5	15	16	16	0
Nn1c(SCC(=O)Nc2nccs2)nnc1-c1ccccn1	/	-14	11	27	/
O=C(N/N=C/c1cc(Cl)ccc1O)c1ccccc1Br	98*	18	4	8	0
Cc1cc(C)c(C#N)c(SCC(=O)C(C)(C)C)n1	77*	72*	-1	13	0
CCC(C)c1ccccc1NC(=O)c1cc(C)no1 (stereo not given)	/	6	16	59*	/
CCCCOc1ccc(C(=O)C(CN2CCOCC2)c2ccccc2)cc1 (stereo not given)	101*	20	35	36	0
O=C(c1cc(COc2ccc(F)cc2Cl)on1)N1CCSCC1	/	14	33	84*	/
CCN1CCCC1CNC(=O)c1cc2c(-c3ccc(Cl)cc3)nn(C)c2s1 (stereo not given)	100*	30	-17	-34	0
Cc1ccc(Cc2c(C)nc3nc(SCC(=O)NCCCN4CCCCCC4)nn3c2C)cc1	/	1	0	-1	/
Cc1ccc2[nH]c3c(c2c1)CCN(C)C3	/	9	-71*	-77	/
O=C(Nc1cc(F)ccc1F)N1CCN(c2ccnc3cc(Cl)ccc23)CC1	/	12	-14	-12	/
CCOc1ccc2nc(NC(=O)C3CCCN(S(=O)(=O)c4cccc5nonc45)C3)sc2c1 (stereo not given)	2	57*	6	32	0
Cc1c(C(=O)NN2CCCCC2)nn(-c2ccc(Cl)cc2Cl)c1-c1ccc(I)cc1	/	55*	13	15	0
CCOc1ccc(-n2cc(C(=O)N3CCC(C)CC3)c3cc(OC)c(OC)cc3c2=O)cc1	13	-1	23	66*	0
O=C(CNC(=O)c1ccccc1)OCC(=O)c1ccccc1Cl	/	-4	-6	0	/
CC1CC(C)CN(C(=O)C(NS(=O)(=O)c2ccc(Br)s2)c2ccccc2)C1 (stereo not given)	81*	19	-4	-1	0
COc1ccc2c(c1)Cc1sc(NC(=O)c3cccnc3)nc1-2	55*	-31	1	8	0
Cc1ccccc1NC(=O)C(=Cc1ccc(C(=O)O)cc1)C(=O)Nc1ccccc1C	23	-49	85	146*	0
NC(=O)C1CCN(C(=O)CSc2ccsc2[N+](=O)[O-])CC1	2	/	/	/	0
C/C(=N/NC(=O)Nc1ccccc1)c1ccc(C)cc1	51*	10	3	-2	0
Cc1[nH]c2ccccc2c1SCc1nnc(SCc2ccc(Cl)cc2)n1C	/	59*	-3	5	/
